Values after ≈ are worked out from the molar mass of the structure shown. Active and inactive are the calls of the source. No cut-off for these calls is given here.
What was measured:
Format in all cases: functional
[1] = tested on: Mycobacterium tuberculosis; assay: Antimycobacterial activity against Mycobacterium tuberculosis H37Rv ATCC 27294 assessed as growth inhibition by radiometric BACTEC assay
[2] = tested on: Mycobacterium tuberculosis; assay: Antimycobacterial activity against Mycobacterium tuberculosis H37Ra ATCC 25177 assessed as growth inhibition by Alamar blue microdilution broth assay
Summary of the method: (§1)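 Alamar blue colorimetric microdilution in Middlebrook 7H9 broth with 0.2% glycerol and ADC enrichment. Primary screen at 1.28 and 12.8 µg/mL. Actives (≤12.8 µg/mL) retested in two-fold dilutions. MIC99 is the lowest concentration giving complete growth inhibition.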

[3] = tested on: Mycobacterium tuberculosis; assay: Antimycobacterial activity against Mycobacterium tuberculosis H37Rv ATCC 27294 assessed as growth inhibition at 6.25 ug/ml by radiometric BACTEC assay
Summary of the method: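 Primary screen at a single 6.25 µg/mL in radiometric BACTEC 12B medium. Value is percent growth inhibition.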

Mycobacterium avium = assay: Antimycobacterial activity against Mycobacterium avium Nj211 assessed as growth inhibition by Alamar blue microdilution broth assay; summary of the method: as §1

Row | Compound | MIC90 [1] [µg/mL] | MIC99 [2] [µg/mL] | inhibition at 6.25 µg/mL [3] [%] | MIC99 (Mycobacterium avium) [µg/mL] | inhibition [3]
1 | CCCCCCCCCCSc1nc(N)nc2c1ncn2CC(=O)N[C@@H](Cc1ccccc1)C(=O)OCC | > 6.25 | > 12.8 | 16 | > 12.8 | 
2 | CCCCCCCCCCCCOc1ncnc2[nH]cnc12 [6-(DODECYLOXY)PURINE] | > 6.25 | > 12.8 | 56 | > 12.8 | 
3 | Cc1ccc(Oc2nc(N)nc3[nH]cnc23)cc1 |  |  |  |  | inactive
4 | CCCCCCCCCCSc1nc(N)nc2c1ncn2Cc1ccccc1 | > 6.25 | > 12.8 | 82 | > 12.8 | 
5 | Nc1nc(Oc2ccc(Cl)cc2)c2nc[nH]c2n1 | > 6.25 | > 12.8 | 20 | > 12.8 | 
6 | c1nc(OCC2CCCCC2)c2nc[nH]c2n1 | > 6.25 | > 12.8 | 6 | > 12.8 | 
7 | CCCCCCCCCCOc1nc(N)nc2[nH]cnc12 | 3.13 (≈ 10.7 µM) | > 12.8 | 91 | > 12.8 | 
8 | CCCCCCCCCCOc1nc(N)nc2c1ncn2CC(=O)O |  |  |  |  | inactive
9 | Clc1ccc(Oc2ncnc3[nH]cnc23)cc1 |  |  |  |  | inactive
10 | CC(C)Oc1ncnc2[nH]cnc12 [6-[(ISOPROPYL)OXY]PURINE] | > 6.25 | > 12.8 | 23 | > 12.8 | 
11 | COc1nc(Cl)nc2[nH]cnc12 | > 6.25 | > 12.8 | 24 | > 12.8 | 
12 | CCCCCCCCCCSc1nc(CC)nc2[nH]cnc12 | > 6.25 | > 12.8 | 84 | > 12.8 | 
13 | CCCCCCCCCCOc1nc(N)nc2c1ncn2CC(=O)OCC | > 6.25 | > 12.8 | 14 | > 12.8 | 
14 | CCCCCCCCCCSc1nc(N)nc2c1ncn2CC(=O)N[C@@H](CO)C(=O)OC | > 6.25 | > 12.8 | 5 | > 12.8 | 
15 | CC(C)Oc1nc(Cl)nc2[nH]cnc12 | > 6.25 | > 12.8 | 23 | > 12.8 | 
16 | Clc1nc(OCC2CCCCC2)c2[nH]cnc2n1 |  |  |  |  | inactive
17 | Nc1nc(OCc2ccc(Cl)c(Cl)c2)c2nc[nH]c2n1 | > 6.25 | > 12.8 | 24 | > 12.8 | 
18 | CCCCCCCCCCSc1nc(NC(C)=O)nc2[nH]cnc12 | > 6.25 | > 12.8 | 35 | > 12.8 | 
19 | CCCCCCCCCCSc1nc(N)nc2c1ncn2CC(O)CO (stereo not given) | > 6.25 | > 12.8 | 49 | > 12.8 | 
20 | CCCCCCCCCCOc1nc(N)nc2c1ncn2CC(=O)N[C@@H](Cc1ccccc1)C(=O)OCC |  |  |  |  | inactive
21 | C=CCn1cnc2c(SCCCCCCCCCC)ncnc21 | 6.25 (≈ 18.8 µM) | > 12.8 | 93 | > 12.8 | 
22 | CCCCCCCCCCCCOc1nc(Cl)nc2[nH]cnc12 | > 6.25 | > 12.8 | 59 | > 12.8 | 
23 | CCCCCCCCCCOc1nc(Cl)nc2[nH]cnc12 | > 6.25 | > 12.8 | 55 | > 12.8 | 
24 | Nc1nc(Oc2ccccc2)c2[nH]cnc2n1 |  |  |  |  | inactive
25 | CCCCCCCCCCSc1nc(N)nc2c1ncn2CC(=O)N[C@@H](CO)C(=O)OCC |  |  |  |  | inactive
26 | CCCCCCCCCCOc1ncnc2[nH]cnc12 [6-(DECYLOXY)PURINE] | < 6.25 | > 12.8 | 96 | > 12.8 | 
27 | Clc1nc(OCc2ccc(Cl)c(Cl)c2)c2nc[nH]c2n1 | > 6.25 | > 12.8 | 35 | > 12.8 | 
28 | CCCCCCCCCCSc1nc(N)nc2c1ncn2CC(=O)N[C@H](C)C(=O)OC | > 6.25 | > 12.8 | 7 | > 12.8 | 

Row | Compound | MIC90 [1] [µg/mL] | MIC99 [2] [µg/mL] | inhibition at 6.25 µg/mL [3] [%] | MIC99 (Mycobacterium avium) [µg/mL] | inhibition [3]
29 | CCCCCCCCCCSc1ncnc2c1ncn2Cc1ccccc1 | > 6.25 | > 12.8 | 86 | > 12.8 | 
30 | CCCCCCCCCCSc1ncnc2c1ncn2C1CCCC1O (stereo not given) | 6.25 (≈ 16.6 µM) | > 12.8 | 96 | > 12.8 | 
31 | Clc1ccc(COc2ncnc3[nH]cnc23)cc1Cl | > 6.25 | > 12.8 | 21 | > 12.8 | 
32 | CCCCCCCCCCSc1ncnc2c1ncn2C1CCCCCC1 | > 6.25 | > 12.8 | 81 | > 12.8 | 
33 | CCCCCCCCCCSc1nc(N)nc2c1ncn2CC(=O)N[C@@H](C)C(=O)OC |  |  |  |  | inactive
34 | Cc1cccc(Oc2nc(N)nc3[nH]cnc23)c1 |  |  |  |  | inactive
35 | CCCCCCCCCCSc1ncnc2c1ncn2C1CCCCC1O (stereo not given) | > 6.25 | > 12.8 | 90 | > 12.8 | 
36 | CCCCCCCCCCSc1ncnc2c1ncn2C1CCCCC1 | > 6.25 | > 12.8 | 85 | > 12.8 | 
37 | CCCCCCCCCCSc1nc(N)nc2c1ncn2CC(=O)O |  |  |  |  | inactive
38 | Clc1ccc(Oc2nc(Cl)nc3[nH]cnc23)cc1 | > 6.25 | > 12.8 | 8 | > 12.8 | 
39 | CCCCCCCCCCSc1ncnc2c1ncn2NC(C)=O | > 6.25 | > 12.8 | 92 | > 12.8 | 
40 | Nc1nc(OCc2ccccc2)c2nc[nH]c2n1 |  |  |  |  | inactive
41 | CCCCCCCCCCSc1nc(N)nc2c1ncn2CC(=O)N[C@H](CO)C(=O)OC |  |  |  |  | inactive
42 | CC(C)Oc1[nH]c(N)nc2ncnc1-2 | > 6.25 | > 12.8 | 23 | > 12.8 | 
43 | CCCCCCCCCCSc1ncnc2c1ncn2CC#N | 1.56 (≈ 4.71 µM) | > 12.8 | 97 | > 12.8 | 
44 | Cc1cccc(Oc2nc(Cl)nc3[nH]cnc23)c1 |  |  |  |  | inactive
45 | CCCCCCCCCCSc1nc(N)nc2c1ncn2CC(=O)N[C@@H](Cc1ccccc1)C(=O)OC |  |  |  |  | inactive
46 | CCCCCCCCCCSc1nc(SCCCCCCCCCC)c2ncn(COCCO)c2n1 |  |  |  |  | inactive
47 | CCCCCCCCCCOc1nc(N)nc2c1ncn2CC(=O)N[C@@H](Cc1ccccc1)C(=O)OC |  |  |  |  | inactive
48 | CCCCCCCCCCSc1ncnc2c1ncn2CC | > 6.25 | > 12.8 | 89 | > 12.8 | 
49 | Cc1ccc(Oc2nc(Cl)nc3[nH]cnc23)cc1 |  |  |  |  | inactive
50 | Nc1nc(Cl)c2ncn(CC(=O)O)c2n1 |  |  |  |  | inactive
51 | CCCCCCCCCCSc1ncnc2c1ncn2CCCC | 6.25 (≈ 17.9 µM) | > 12.8 | 98 | > 12.8 | 
52 | Nc1nc(OCC2CCCCC2)c2nc[nH]c2n1 | > 6.25 | > 12.8 | 93 | > 12.8 | 
53 | CCCCCCCCCCOc1nc(N)nc2c1ncn2CC(=O)N[C@@H](C)C(=O)OC |  |  |  |  | inactive
54 | CCCCCCCCCCSc1ncnc2c1ncn2CCOC(C)=O | 6.25 (≈ 16.5 µM) | > 12.8 | 96 | > 12.8 | 
55 | CCCCCCCCCCSc1nc(N)nc2c1ncn2CC(=O)N[C@H](Cc1ccccc1)C(=O)OC |  |  |  |  | inactive
